Test results as given in ChEMBL document CHEMBL1126914 (J Med Chem, 1993).
Square brackets hold non-standard residues; d marks the D form. Peptide text beside a SMILES is read from it. Tic = O=C(O)[C@@H]1Cc2ccccc2CN1; Aic = NC1(C(=O)O)Cc2ccccc2C1

Tests used:
Mu-type opioid receptor = Mu-type opioid receptor (Rattus norvegicus, UniProt P33535); test: Binding affinity was determined on mu [3H]DAGO site in rat brain synaptosomes by radioreceptor assay; format: subcellular
Summary of the method: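 μ sites labelled with 0.68 nM [3H]DAGO; rat brain (minus cerebella) P2 synaptosomes, preincubated to remove endogenous opioids, 1.6 mg protein; 2 h at 22 °C in duplicate. Nonspecific defined with 1 μM DAGO. Rapid filtration on GF/C filters, washes with ice-cold buffered BSA; scintillation counting; Ki via Cheng–Prusoff from IC50.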

[1] = target: Delta-type opioid receptor (Rattus norvegicus, UniProt P33533); test: Binding affinity was determined on delta [3H]DPDPE site in rat brain synaptosomes by radioreceptor assay; format: subcellular
Summary of the method: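 δ sites labelled with 0.62 nM [3H]DPDPE; rat brain (minus cerebella) P2 synaptosomes, preincubated to remove endogenous opioids, 1.6 mg protein; 2 h at 22 °C in duplicate. Nonspecific defined with 1 μM DPDPE. Rapid filtration on GF/C filters with ice-cold buffered BSA washes; liquid scintillation counting; Ki from IC50 by Cheng–Prusoff.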

[2] = Bioselectivity ratio of compound as guinea pig ileum to mouse vas deferens was determined; format: functional
Summary of the method: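 GPI/MVD ratio of IC50s. GPI: 2–3 cm segments in Krebs with 70 μM hexamethonium and 0.125 μM mepyramine, 36 °C, 95% O2/5% CO2; transmural 0.5 ms, 0.1 Hz pulses at 1.5× maximal (~30 V); isotonic recording. MVD: 33 °C, field stimulation 0.1 Hz, 1 ms, 40 V; isometric recording. IC50 is 50% twitch inhibition, from four experiments.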

Sequence of Mu-type opioid receptor (P33535 whole entry): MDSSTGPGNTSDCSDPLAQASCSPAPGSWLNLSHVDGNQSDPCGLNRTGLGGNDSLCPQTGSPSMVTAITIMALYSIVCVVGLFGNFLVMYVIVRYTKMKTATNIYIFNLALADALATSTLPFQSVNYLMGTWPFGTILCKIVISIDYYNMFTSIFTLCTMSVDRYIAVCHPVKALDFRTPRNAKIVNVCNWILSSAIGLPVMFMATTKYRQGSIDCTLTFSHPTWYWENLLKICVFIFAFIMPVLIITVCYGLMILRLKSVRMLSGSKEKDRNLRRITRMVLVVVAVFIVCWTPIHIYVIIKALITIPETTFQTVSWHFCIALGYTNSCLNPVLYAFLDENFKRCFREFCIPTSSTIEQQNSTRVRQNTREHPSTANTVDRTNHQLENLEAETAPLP
Sequence of Delta-type opioid receptor (P33533 whole entry): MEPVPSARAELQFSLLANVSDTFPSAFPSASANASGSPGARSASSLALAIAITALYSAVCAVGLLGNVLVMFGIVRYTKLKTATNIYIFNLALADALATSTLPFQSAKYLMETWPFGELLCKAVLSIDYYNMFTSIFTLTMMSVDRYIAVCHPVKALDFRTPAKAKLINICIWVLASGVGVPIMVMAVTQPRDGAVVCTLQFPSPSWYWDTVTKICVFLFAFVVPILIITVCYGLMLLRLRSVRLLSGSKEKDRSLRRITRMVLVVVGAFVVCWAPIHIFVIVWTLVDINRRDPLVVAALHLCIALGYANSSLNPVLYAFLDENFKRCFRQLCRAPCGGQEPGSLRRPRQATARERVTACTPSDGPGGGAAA

SMILES | Ki (Mu-type opioid receptor) | Ki [1] | Ratio [2]
CC(C)[C@H](NC(=O)[C@H](CC(=O)O)NC(=O)C1(NC(=O)[C@@H](C)NC(=O)[C@@H](N)Cc2ccc(O)cc2)Cc2ccccc2C1)C(=O)N[C@H](C(=O)NCC(N)=O)C(C)C (H-Y[dA][Aic]DVVG-NH2) | 56.2 nM | 0.2 nM | 900
CC(C)[C@H](NC(=O)[C@H](CC(=O)O)NC(=O)[C@H](CCc1ccccc1)NC(=O)[C@@H](C)NC(=O)[C@@H](N)Cc1ccc(O)cc1)C(=O)N[C@H](C(=O)NCC(N)=O)C(C)C | 326 nM | 4.84 nM | –
CC(C)[C@H](NC(=O)[C@H](CC(=O)O)NC(=O)C1(NC(=O)[C@@H](C)NC(=O)[C@@H](N)Cc2ccc(O)cc2)CCc2ccccc2C1)C(=O)N[C@H](C(=O)NCC(N)=O)C(C)C (single isomer, unassigned; 15) | 178 nM | 0.07 nM | 3522
CC(C)[C@H](NC(=O)[C@H](CC(=O)O)NC(=O)[C@@H]1Cc2ccccc2CN1C(=O)[C@@H](C)NC(=O)[C@@H](N)Cc1ccc(O)cc1)C(=O)N[C@H](C(=O)NCC(N)=O)C(C)C (H-Y[dA][Tic]DVVG-NH2) | 7810 nM | 90.2 nM | >65
CC(C)[C@H](NC(=O)[C@H](CC(=O)O)NC(=O)[C@H](Cc1ccc2ccccc2c1)NC(=O)[C@@H](C)NC(=O)[C@@H](N)Cc1ccc(O)cc1)C(=O)N[C@H](C(=O)NCC(N)=O)C(C)C | 770 nM | 10.7 nM | –
CC(C)[C@H](NC(=O)[C@H](CC(=O)O)NC(=O)[C@@H](NC(=O)[C@@H](C)NC(=O)[C@@H](N)Cc1ccc(O)cc1)c1ccccc1)C(=O)N[C@H](C(=O)NCC(N)=O)C(C)C | 3750 nM | 2.85 nM | –
CC(C)[C@H](NC(=O)[C@H](CC(=O)O)NC(=O)[C@H](Cc1cccc2ccccc12)NC(=O)[C@@H](C)NC(=O)[C@@H](N)Cc1ccc(O)cc1)C(=O)N[C@H](C(=O)NCC(N)=O)C(C)C | 279 nM | 0.61 nM | –
CC(C)[C@H](NC(=O)[C@H](CC(=O)O)NC(=O)[C@H](Cc1ccccc1)NC(=O)[C@@H](C)NC(=O)[C@@H](N)Cc1ccc(O)cc1)C(=O)N[C@H](C(=O)NCC(N)=O)C(C)C [DELTORPHIN C] | 205 nM | 0.31 nM | –
CC(C)[C@H](NC(=O)[C@H](CC(=O)O)NC(=O)[C@H](Cc1cnc[nH]1)NC(=O)[C@@H](C)NC(=O)[C@@H](N)Cc1ccc(O)cc1)C(=O)N[C@H](C(=O)NCC(N)=O)C(C)C | 3720 nM | 45.5 nM | –
COc1ccc(C[C@H](NC(=O)[C@@H](C)NC(=O)[C@@H](N)Cc2ccc(O)cc2)C(=O)N[C@@H](CC(=O)O)C(=O)N[C@H](C(=O)N[C@H](C(=O)NCC(N)=O)C(C)C)C(C)C)cc1 | 526 nM | 45.4 nM | –
CC(C)[C@H](NC(=O)[C@H](CC(=O)O)NC(=O)C1(NC(=O)[C@@H](C)NC(=O)[C@@H](N)Cc2ccc(O)cc2)CCc2ccccc2C1)C(=O)N[C@H](C(=O)NCC(N)=O)C(C)C (single isomer, unassigned; 15a) | 82.3 nM | 0.12 nM | 606
CC(C)[C@H](NC(=O)[C@H](CC(=O)O)NC(=O)[C@](C)(Cc1ccccc1)NC(=O)[C@@H](C)NC(=O)[C@@H](N)Cc1ccc(O)cc1)C(=O)N[C@H](C(=O)NCC(N)=O)C(C)C (single isomer, unassigned; 6a) | 3400 nM | 48.6 nM | >20
CC(C)[C@H](NC(=O)[C@H](CC(=O)O)NC(=O)/C(=C\c1ccccc1)NC(=O)[C@@H](C)NC(=O)[C@@H](N)Cc1ccc(O)cc1)C(=O)N[C@H](C(=O)NCC(N)=O)C(C)C | 114 nM | 4.23 nM | –
CC(C)[C@H](NC(=O)[C@H](CC(=O)O)NC(=O)[C@](C)(Cc1ccccc1)NC(=O)[C@@H](C)NC(=O)[C@@H](N)Cc1ccc(O)cc1)C(=O)N[C@H](C(=O)NCC(N)=O)C(C)C (single isomer, unassigned; 6) | 1360 nM | 69.1 nM | >18
CC(C)[C@H](NC(=O)[C@H](CC(=O)O)NC(=O)[C@H](Cc1ccc(O)cc1)NC(=O)[C@@H](C)NC(=O)[C@@H](N)Cc1ccc(O)cc1)C(=O)N[C@H](C(=O)NCC(N)=O)C(C)C | 1180 nM | 34 nM | –
CC(C)[C@H](NC(=O)[C@H](CC(=O)O)NC(=O)[C@H](Cc1ccccc1)N(C)C(=O)[C@@H](C)NC(=O)[C@@H](N)Cc1ccc(O)cc1)C(=O)N[C@H](C(=O)NCC(N)=O)C(C)C | 19000 nM | 284 nM | –
CC(C)[C@H](NC(=O)[C@H](CC(=O)O)NC(=O)[C@H](Cc1c[nH]c2ccccc12)NC(=O)[C@@H](C)NC(=O)[C@@H](N)Cc1ccc(O)cc1)C(=O)N[C@H](C(=O)NCC(N)=O)C(C)C | 323 nM | 2.34 nM | –
